Usually IC50 stands for the concentration needed to halve the response being measured.

16 compounds from ChEMBL document CHEMBL4665801, “Pyrazole-Based Lactate Dehydrogenase Inhibitors with Optimized Cell Activity and Pharmacokinetic Properties” (J Med Chem, 2020) can be followed below.

The structures appear in SMILES notation. Active and inactive are the calls of the source. The rule behind the calls is not given here.

In test [1] the target is T1, L-lactate dehydrogenase A chain (Homo sapiens, UniProt P00338). The test is described as follows: Inhibition of GS[HiBiT]GS-tagged LDHA (unknown origin) expressed in HEK-293T cells measured after 1 hr by […]. The format is cell-based. The method in brief: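 HEK293T cells were transiently transfected for 24 h with CMV-driven LDHA carrying a C-terminal GS[HiBiT]GS tag, then reseeded at 2500 cells/well in DPBS with Ca/Mg and 1 g/L glucose. […] Cells were lysed with NP40, and 11S (100 nM final) plus furimazine was added.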

The next test has as its system A673. Briefly: Cytotoxicity against human A673 cells assessed as reduction in cell viability after 48 hrs by CellTiter-Glo assay. The conditions noted are these: A673, 48 h. The format is functional, cell-based.
The target of test [2] is T1, L-lactate dehydrogenase A chain. Briefly: Inhibition of recombinant human LDHA using sodium pyruvate as substrate preincubated for 5 mins followed by diaphorase/resazurin addition and measured after 20 mins by fluorescence based assay. For orientation: Resazurin is reduced to fluorescent resorufin, in cell work by metabolically active cells.
The target of test [3] is L-lactate dehydrogenase B chain (Homo sapiens) (UniProt P07195). Briefly: Inhibition of recombinant human LDHB using sodium pyruvate as substrate preincubated for 5 mins followed by diaphorase/resazurin addition and measured after 20 mins by fluorescence based assay.
In a further test the test system is MIA PaCa-2. The test is described as follows: Cytotoxicity against human MIA PaCa-2 cells assessed as reduction in cell viability after 48 hrs by CellTiter-Glo assay. It is filed as functional, cell-based. The conditions noted are these: MIA PaCa-2, 48 h. (Cellular ATP, detected with luciferase, serves as a proxy for viable cell number.)
Test [4] has as its target T1, L-lactate dehydrogenase A chain. The test is described as follows: Inhibition of LDHA in human A673 cells assessed as decrease in lactate production incubated for 2 hrs by lactate oxidase-coupled fluorescence based assay. It is filed as cell-based.
A further test is filed under the species Sus scrofa. Briefly: Inhibition of porcine heart MDH using malic acid as substrate preincubated for 10 mins followed by substrate addition and measured after 5 mins by resazurin based fluorescence based assay. Particulars: time 15.0 min.
For test [5], the target named is T1, L-lactate dehydrogenase A chain. The test is described as follows: Inhibition of LDHA in human MIA PaCa-2 cells assessed as decrease in lactate production incubated for 2 hrs by lactate oxidase-coupled fluorescence based assay. The format is cell-based.

Chain of L-lactate dehydrogenase B chain (Homo sapiens) (P07195 2-334 limits assumed): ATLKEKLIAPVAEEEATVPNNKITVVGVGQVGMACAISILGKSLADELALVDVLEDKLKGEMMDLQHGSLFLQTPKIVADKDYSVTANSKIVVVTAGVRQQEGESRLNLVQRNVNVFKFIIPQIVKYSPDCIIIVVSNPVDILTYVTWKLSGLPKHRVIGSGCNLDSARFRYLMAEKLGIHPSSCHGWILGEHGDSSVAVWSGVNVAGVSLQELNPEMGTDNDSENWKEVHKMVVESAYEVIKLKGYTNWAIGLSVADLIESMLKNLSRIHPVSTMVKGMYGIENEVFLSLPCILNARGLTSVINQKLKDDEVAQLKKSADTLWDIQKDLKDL

On to `Cc1ccc(C#Cc2cccc(-c3nn(-c4nc(C(=O)O)cs4)c(CCC4CC4)c3Cc3ccc(S(N)(=O)=O)c(F)c3)c2)o1`, for which the IC50 stood at 95 nM in test [1]; 137 nM in the test with A673; 52 nM in test [2]; 137 nM with MIA PaCa-2; 547 nM in test [4]; 417 nM in test [5]. The inhibition result in test [3] is “Active”. For the same compound, the inhibition entry in the test filed under Sus scrofa is “inactive”.

Take `Cc1cc(C)c(C#Cc2cccc(-c3nn(-c4nc(C(=O)O)cs4)c(CC4CC4)c3Cc3ccc(S(N)(=O)=O)c(F)c3)c2)s1`: the IC50 in test [1] was determined as 201 nM; in the test with A673 it was 528 nM; in test [2], 137 nM; with MIA PaCa-2 it was 533 nM; in test [4], 345 nM; in test [5], 218 nM. The inhibition entry in test [3] was “Active”. Moreover, in the test filed under Sus scrofa, the inhibition result was “inactive”.

In the case of `COCC#Cc1cc(-c2nn(-c3nc(C(=O)O)cs3)c(CC3CC3)c2Cc2ccc(S(N)(=O)=O)c(F)c2)ccc1F`, the IC50 in test [1] was found to be 119 nM; in the test with A673 it was 1220 nM; in test [2], 8 nM; in the test on MIA PaCa-2, 1090 nM; in test [4] it was 769 nM; in test [5], 525 nM. For the same compound, the inhibition result in test [3] is “Active”. The inhibition result in the test filed under Sus scrofa is “inactive”.

For `Cc1cc(C#Cc2cccc(-c3nn(-c4nc(C(=O)O)cs4)c(CCC4CC4)c3Cc3ccc(S(N)(=O)=O)c(F)c3)c2)c(C)s1`, the IC50 in test [1] was 299 nM; in the test with A673, 402 nM; in test [2] it was 487 nM; with MIA PaCa-2, 402 nM; in test [4] it was 162 nM; in test [5], 188 nM. The inhibition entry in test [3] was “Active”. Besides, in the test filed under Sus scrofa, the inhibition result is “inactive”.

`CC(C)C#Cc1cc(-c2nn(-c3nc(C(=O)O)cs3)c(CC3CC3)c2Cc2ccc(S(N)(=O)=O)c(F)c2)ccc1F`: the IC50 in test [1] was 2050 nM; in the test on A673, 1010 nM; in test [2], 21 nM; in the test on MIA PaCa-2, 756 nM; in test [4], 284 nM; in test [5], 487 nM. In addition, the inhibition result in test [3] was “Active”. Also, in the test filed under Sus scrofa, the inhibition entry is “inactive”.

`NS(=O)(=O)c1ccc(Cc2c(-c3cccc(C#CC4CCCC4)c3)nn(-c3nc(C(=O)O)cs3)c2CC2CC2)cc1F`: the IC50 in test [1] was found to be 89 nM; in the test on A673, 419 nM; in test [2] it was 47 nM; in the test with MIA PaCa-2, 377 nM; in test [4], 298 nM; in test [5] it was 281 nM. Besides, in test [3], the inhibition entry is “Active”. In the test filed under Sus scrofa, the inhibition result is “inactive”.

Take `NS(=O)(=O)c1ccc(Cc2c(-c3ccc(F)c(C#CC4CC4)c3)nn(-c3nc(C(=O)O)cs3)c2CC2CC2)cc1F`: the IC50 in test [1] came to 100 nM; with A673, 132 nM; in test [2], 9 nM; with MIA PaCa-2 it was 323 nM; in test [4] it was 695 nM; in test [5], 554 nM. Besides, the inhibition result in test [3] was “Active”. In addition, the inhibition entry in the test listed under Sus scrofa was “inactive”.

Regarding `CC(C)c1ccc(C#Cc2cccc(-c3nn(-c4nc(C(=O)O)cs4)c(CC4CC4)c3Cc3ccc(S(N)(=O)=O)c(F)c3)c2)s1`, the half-maximal inhibitory concentration (IC50) in test [1] is 179 nM; with A673, 528 nM; in test [2] it was 385 nM; in the test with MIA PaCa-2 it was 590 nM; in test [4], 296 nM; in test [5], 203 nM. The inhibition entry in test [3] is “Active”. Also, the inhibition result in the test listed under Sus scrofa was “inactive”.

`Cc1nc(C#Cc2cccc(-c3nn(-c4nc(C(=O)O)cs4)c(CCC4CC4)c3Cc3ccc(S(N)(=O)=O)c(F)c3)c2)cs1`: the IC50 came out at 90 nM in test [1]; 219 nM in the test on A673; 24 nM in test [2]; 219 nM with MIA PaCa-2; 300 nM in test [4]; 253 nM in test [5]. Moreover, the inhibition result in test [3] was “Active”. The inhibition result in the test listed under Sus scrofa is “inactive”.

Regarding `CC(C)(C)C#Cc1cc(-c2nn(-c3nc(C(=O)O)cs3)c(CC3CC3)c2Cc2ccc(S(N)(=O)=O)c(F)c2)ccc1F`, the IC50 in test [1] was 75 nM; in the test with A673 it was 935 nM; in test [2], 16 nM; in the test with MIA PaCa-2, 845 nM; in test [4], 141 nM; in test [5], 137 nM. In addition, in test [3], the inhibition result is “Active”. Also, the inhibition result in the test listed under Sus scrofa was “inactive”.

With `NS(=O)(=O)c1ccc(Cc2c(-c3cccc(C#Cc4ccc(C(F)F)s4)c3)nn(-c3nc(C(=O)O)cs3)c2CC2CC2)cc1F`, the IC50 in test [1] amounted to 134 nM; in the test with A673, 528 nM; in test [2] it was 154 nM; in the test on MIA PaCa-2, 528 nM; in test [4], 345 nM; in test [5] it was 286 nM. In test [3], the inhibition entry was “Active”. For the same compound, in the test listed under Sus scrofa, the inhibition result was “inactive”.

In the case of `NS(=O)(=O)c1ccc(Cc2c(-c3cccc(C#Cc4ccc(Cl)s4)c3)nn(-c3nc(C(=O)O)cs3)c2CC2CC2)cc1F`, the IC50 in test [1] stood at 113 nM; in the test on A673, 452 nM; in test [2], 167 nM; in the test with MIA PaCa-2, 556 nM; in test [4], 218 nM; in test [5] it was 408 nM. Further, in test [3], the inhibition entry was “Active”. In the test listed under Sus scrofa, the inhibition result is “inactive”.

As to `Cc1ncc(C#Cc2cccc(-c3nn(-c4nc(C(=O)O)cs4)c(CC4CC4)c3Cc3ccc(S(N)(=O)=O)c(F)c3)c2)s1`, the IC50 in test [1] was found to be 38 nM; in the test with A673, 532 nM; in test [2], 43 nM; in the test with MIA PaCa-2 it was 641 nM; in test [4] it was 713 nM; in test [5], 720 nM. Moreover, the inhibition entry in test [3] was “Active”. In addition, the inhibition result in the test filed under Sus scrofa was “inactive”.

For the compound `Cc1ccc(/C=C/c2cccc(-c3nn(-c4nc(C(=O)O)cs4)c(CC4CC4)c3Cc3ccc(S(N)(=O)=O)c(F)c3)c2)s1`, the IC50 in test [1] was determined as 158 nM; in the test with A673, 452 nM; in test [2], 52 nM; with MIA PaCa-2, 471 nM; in test [4], 357 nM; in test [5] it was 331 nM. Moreover, the inhibition result in test [3] is “Active”. Also, the inhibition result in the test listed under Sus scrofa was “inactive”.

Regarding `CCC#Cc1cc(-c2nn(-c3nc(C(=O)O)cs3)c(CC3CC3)c2Cc2ccc(S(N)(=O)=O)c(F)c2)ccc1F`, the IC50 was determined as 112 nM in test [1]; 716 nM with A673; 14 nM in test [2]; 662 nM with MIA PaCa-2; 487 nM in test [4]; 470 nM in test [5]. The inhibition entry in test [3] is “Active”. The inhibition result in the test listed under Sus scrofa is “inactive”.

Take `NS(=O)(=O)c1ccc(Cc2c(-c3ccc(F)c(C#CC(F)(F)F)c3)nn(-c3nc(C(=O)O)cs3)c2CC2CC2)cc1F`: the IC50 in test [1] is 14000 nM; in the test on A673, > 30000 nM; in test [2], 450 nM; with MIA PaCa-2 it was > 30000 nM; in test [4], > 30000 nM; in test [5] it was > 30000 nM. Moreover, in test [3], the inhibition entry is “Active”. Besides, the inhibition result in the test filed under Sus scrofa was “inactive”.
